Results from different studies.
Compare with care: the assays were run in different laboratories.
Target: Phosphatidylinositol 3-kinase C2 domain-containing subunit gamma (PIK3C2G, Homo sapiens, UniProt O75747)
Sequence (O75747 1-1486, as in one of the studies): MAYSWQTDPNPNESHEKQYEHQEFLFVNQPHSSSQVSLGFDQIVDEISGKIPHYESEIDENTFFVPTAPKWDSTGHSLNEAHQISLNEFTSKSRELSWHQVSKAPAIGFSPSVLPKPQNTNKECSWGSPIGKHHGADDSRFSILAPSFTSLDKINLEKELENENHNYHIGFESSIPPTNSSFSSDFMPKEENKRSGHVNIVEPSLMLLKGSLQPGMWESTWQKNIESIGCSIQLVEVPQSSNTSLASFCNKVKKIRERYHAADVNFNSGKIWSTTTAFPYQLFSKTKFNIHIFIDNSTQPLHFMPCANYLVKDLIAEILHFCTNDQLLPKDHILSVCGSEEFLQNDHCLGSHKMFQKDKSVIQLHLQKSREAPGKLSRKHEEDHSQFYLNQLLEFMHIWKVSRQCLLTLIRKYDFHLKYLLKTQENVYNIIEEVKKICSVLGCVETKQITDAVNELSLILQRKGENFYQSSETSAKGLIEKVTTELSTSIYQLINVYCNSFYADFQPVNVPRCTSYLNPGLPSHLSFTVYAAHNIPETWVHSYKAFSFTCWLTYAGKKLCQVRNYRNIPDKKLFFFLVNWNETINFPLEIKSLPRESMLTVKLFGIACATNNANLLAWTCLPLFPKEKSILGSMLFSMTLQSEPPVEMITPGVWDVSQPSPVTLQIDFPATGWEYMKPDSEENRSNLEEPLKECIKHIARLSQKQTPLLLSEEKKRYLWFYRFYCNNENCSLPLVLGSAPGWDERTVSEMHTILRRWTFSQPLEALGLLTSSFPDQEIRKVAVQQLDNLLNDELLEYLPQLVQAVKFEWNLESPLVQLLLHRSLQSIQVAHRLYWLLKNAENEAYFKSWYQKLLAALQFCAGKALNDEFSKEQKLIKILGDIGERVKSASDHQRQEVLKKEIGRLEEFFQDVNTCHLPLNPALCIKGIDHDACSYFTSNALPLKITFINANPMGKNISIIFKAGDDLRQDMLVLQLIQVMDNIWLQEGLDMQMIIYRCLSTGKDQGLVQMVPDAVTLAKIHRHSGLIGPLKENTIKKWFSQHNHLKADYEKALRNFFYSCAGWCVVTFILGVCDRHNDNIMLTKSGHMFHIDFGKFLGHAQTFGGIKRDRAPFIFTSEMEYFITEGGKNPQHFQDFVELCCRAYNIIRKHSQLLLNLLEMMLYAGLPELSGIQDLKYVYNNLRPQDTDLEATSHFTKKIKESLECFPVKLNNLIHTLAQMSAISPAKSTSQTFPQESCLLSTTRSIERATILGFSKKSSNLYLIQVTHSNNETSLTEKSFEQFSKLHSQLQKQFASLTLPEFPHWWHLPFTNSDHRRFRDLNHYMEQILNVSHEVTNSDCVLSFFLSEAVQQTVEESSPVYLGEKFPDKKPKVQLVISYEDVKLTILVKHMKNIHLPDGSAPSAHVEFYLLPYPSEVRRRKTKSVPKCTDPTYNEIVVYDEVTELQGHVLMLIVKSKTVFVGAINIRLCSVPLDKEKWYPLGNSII

| Structure (SMILES) | read-out | method | concentration | remaining binding [%] |
| --- | --- | --- | --- | --- |
| CCN1CCN(Cc2ccc(C(=O)Nc3ccc(C)c(Oc4ccc5c(c4)CC(=O)N5)c3)cc2C(F)(F)F)CC1 | binding | competition with immobilised ligand | 1 µM | 100 |
| N#CC1(c2ccccn2)CCN(Cc2cc(C(=O)N3CCCC3)c(=O)n3ccccc23)CC1 | cell-free assay | competition with immobilised ligand | 1 µM | 73 |
| COc1ncc2cc3ccccc3nc2c1C#N | cell-free assay | competition with immobilised ligand | 5 µM | 84 |
| O=C(c1ccc(Nc2ncc(Cl)c(-c3cc4ccccc4s3)n2)cc1)N1CCC(N2CCCC2)CC1 | binding | competition with immobilised ligand | 1 µM | 96 |
| Cc1nc(C2CCN(C(=O)c3ccc(OC(F)(F)F)cc3N)CC2)c2ncc(N3CCN(C)CC3)cc2n1 | cell-free assay | competition with immobilised ligand | 1 µM | 100 |
| C[C@@H](c1ccc(-n2cnc3c(N)ncnc32)cc1)N1CCc2nn(C)c(Cc3ccccc3)c2C1=O | binding | competition with immobilised ligand | 0.1 µM | 92 |
| N[C@H]1CCN(c2nccc(-c3cnn4ncccc34)n2)C1 | binding | – | 1 µM | 100 |
| O=C(NCCCN1CCOCC1)c1ccc(Nc2ncc(Cl)c(-c3ccc(Cl)s3)n2)cc1 | binding | competition with immobilised ligand | 1 µM | 100 |
| FC(F)(F)Oc1cccc(-c2cnc3ccc(-c4ccncc4)nn23)c1 | cell-free assay | competition with immobilised ligand | 5 µM | 34 |
| CN(C)c1ncc(F)c(-c2cnn3ncccc23)n1 | binding | – | 1 µM | 56 |
| CNC(=O)[C@@H]1CC[C@@H](n2c(-c3ccc4cnccc4c3)nc3ccc(C(=O)NCc4cccc(C(N)=O)c4)cc32)C1 | binding | competition with immobilised ligand | 1 µM | 100 |
| CN(c1nccc(-c2cnn3ncccc23)n1)C1CC1 | binding | – | 1 µM | 99 |
| CNCc1ccccc1-c1csc([C@@H](C)Nc2nc(C)nc3cc(OC)c(OC)cc23)c1 | cell-free assay | competition with immobilised ligand | 1 µM | 59 |
| O=C(Nc1c[nH]nc1C(=O)NC1CCNCC1)c1cc(F)cc(F)c1 | binding | competition with immobilised ligand | 1 µM | 100 |
| CN(C)c1nccc(-c2cnc3ncccn23)n1 | binding | – | 1 µM | 51 |
| C[C@@H](c1cccc(C#N)c1)n1cc(Cl)cc(C(N)=O)c1=N | cell-free assay | competition with immobilised ligand | 1 µM | 84 |
| Cc1nc(NC(=O)N2CCC[C@H]2C(N)=O)sc1-c1ccnc(C(C)(C)C(F)(F)F)c1 | binding | competition with immobilised ligand | 10 µM | 9.6 |
| CNC(=O)c1ccc(Nc2ncc(C(F)(F)F)c(NCc3nccnc3N(C)S(C)(=O)=O)n2)cc1 | cell-free assay | competition with immobilised ligand | 0.1 µM | 92 |
| F[C@@H]1CCN(c2nccc(-c3cnn4ncccc34)n2)C1 | binding | – | 1 µM | 82 |
| CCS(=O)(=O)c1cc2cc(C[C@](O)(CC(C)(C)c3ccc(F)cc3C(N)=O)C(F)(F)F)[nH]c2cn1 | cell-free assay | competition with immobilised ligand | 1 µM | 100 |
| O=C(NCCCN1CCOCC1)c1ccc(Nc2nccc(-c3cc4ccccc4s3)n2)cc1 | binding | competition with immobilised ligand | 1 µM | 68 |
